For test [1], the species on record is Homo sapiens. The test is described as follows: Activation of human STEP46 (197 to 565 residues) expressed in Escherichia coli BL21(DE3) at 100 uM using biotin-pFyn peptide substrate after 60 mins by AlphaLISA assay relative to control. An outline of the steps: (§1)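 STEP46 (50 nM final) with biotinylated pFyn peptide (20 nM final) and compound in 1% DMSO, 60 min at room temperature in the dark. Detection by anti non-phospho Src/Tyr416 antibody in stop buffer containing 10 μM orthovanadate, plus protein A acceptor and streptavidin donor beads, 15 min each. % CTL computed against enzyme (100%) and no-enzyme (0%) controls.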

For test [2], the species on record is Homo sapiens. The test is described as follows: Binding affinity to human STEP46 (197 to 565 residues) expressed in Escherichia coli BL21(DE3) assessed as increase in melting temperature at 500 uM by SYPRO Orange dye based DSF. An outline of the steps: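 STEP46 at 5 μM with 25× SYPRO Orange and 500 μM ligand (1% DMSO) in 20 mM HEPES pH 7.5, 50 mM NaCl, 1 mM TCEP, in duplicate. Heated 25 to 95 °C at 1 °C/min with reads every 0.5 °C. Tm taken from the minimum of the first-derivative curve; ΔTm relative to DMSO.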

In test [3] the target is T1, Tyrosine-protein phosphatase non-receptor type 5 (Homo sapiens, UniProt P54829).
T1 sequence (P54829 whole entry): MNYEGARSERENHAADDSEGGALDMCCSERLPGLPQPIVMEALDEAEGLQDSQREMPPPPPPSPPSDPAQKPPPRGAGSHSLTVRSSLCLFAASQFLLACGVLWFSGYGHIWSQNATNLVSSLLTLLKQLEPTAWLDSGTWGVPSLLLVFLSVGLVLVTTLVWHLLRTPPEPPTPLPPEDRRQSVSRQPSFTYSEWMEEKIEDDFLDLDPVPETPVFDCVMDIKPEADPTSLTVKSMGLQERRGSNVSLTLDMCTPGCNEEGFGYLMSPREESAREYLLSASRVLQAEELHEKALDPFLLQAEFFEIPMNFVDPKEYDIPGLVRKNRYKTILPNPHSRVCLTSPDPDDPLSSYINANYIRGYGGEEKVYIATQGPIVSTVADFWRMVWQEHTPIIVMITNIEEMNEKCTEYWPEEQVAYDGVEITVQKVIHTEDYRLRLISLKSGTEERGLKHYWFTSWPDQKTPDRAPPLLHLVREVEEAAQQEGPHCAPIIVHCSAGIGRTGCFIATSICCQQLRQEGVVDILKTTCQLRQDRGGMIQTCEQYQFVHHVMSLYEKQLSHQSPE
The test is described as follows: Binding affinity to human 15N-labeled STEP PTP domain (281 to 563 residues) expressed in Escherichia coli OD2 by 1H,15N TROSY NMR spectral analysis. An outline of the steps: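 40 μM ¹⁵N-labeled STEP PTP domain (expressed in ¹⁵N OD2 medium) in 20 mM Tris-d11, 100 mM NaCl, 1 mM TCEP, pH 7.4, 8% D₂O, with 500 μM ligand and 1% DMSO-d₆ at 298 K. 2D spectra of 192 transients were compared by hand with the protein reference spectrum.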

The target in test [4] is T2, Tyrosine-protein phosphatase non-receptor type 2 (Homo sapiens) (UniProt P17706).
T2 sequence (whole entry): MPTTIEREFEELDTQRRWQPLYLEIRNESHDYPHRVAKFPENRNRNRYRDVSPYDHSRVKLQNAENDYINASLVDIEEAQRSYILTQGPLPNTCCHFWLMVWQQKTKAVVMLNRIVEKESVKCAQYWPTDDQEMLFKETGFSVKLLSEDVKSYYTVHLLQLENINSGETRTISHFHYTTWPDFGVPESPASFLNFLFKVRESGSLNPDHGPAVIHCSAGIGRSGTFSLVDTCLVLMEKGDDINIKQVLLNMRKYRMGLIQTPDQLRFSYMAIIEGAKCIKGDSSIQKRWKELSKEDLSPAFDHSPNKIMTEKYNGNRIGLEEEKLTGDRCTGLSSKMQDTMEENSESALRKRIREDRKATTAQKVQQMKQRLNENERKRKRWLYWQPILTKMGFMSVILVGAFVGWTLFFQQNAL
The test is described as follows: Activation of human TCPTP (2 to 345 residues) at 500 uM using biotin-Ahx-EDT-pY-Y-RKG-amide as substrate measured after 2 hrs by AlphaLISA assay. An outline of the steps:
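In-house TC-PTP (2−345) at 500 pM final, preincubated 10 min at 24 °C with compound (up to 500 μM), then EDT-pY-Y-RKG-amide substrate (1.4 μM final); 1.5 h at 24 °C, stopped with 200 μM orthovanadate. Competition AlphaScreen with biotin-Ahx-EDT-pY-Y-RKG-amide (2.5 nM) and antibody 4G10 (500 pM), 2 h at 24 °C. Quantified from on-plate standard curve.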
For orientation: In Alpha technology, singlet oxygen from a donor bead excites a nearby acceptor bead.

The target of test [5] is T3, Tyrosine-protein phosphatase non-receptor type 1 (Homo sapiens) (UniProt P18031).
T3 sequence (whole entry): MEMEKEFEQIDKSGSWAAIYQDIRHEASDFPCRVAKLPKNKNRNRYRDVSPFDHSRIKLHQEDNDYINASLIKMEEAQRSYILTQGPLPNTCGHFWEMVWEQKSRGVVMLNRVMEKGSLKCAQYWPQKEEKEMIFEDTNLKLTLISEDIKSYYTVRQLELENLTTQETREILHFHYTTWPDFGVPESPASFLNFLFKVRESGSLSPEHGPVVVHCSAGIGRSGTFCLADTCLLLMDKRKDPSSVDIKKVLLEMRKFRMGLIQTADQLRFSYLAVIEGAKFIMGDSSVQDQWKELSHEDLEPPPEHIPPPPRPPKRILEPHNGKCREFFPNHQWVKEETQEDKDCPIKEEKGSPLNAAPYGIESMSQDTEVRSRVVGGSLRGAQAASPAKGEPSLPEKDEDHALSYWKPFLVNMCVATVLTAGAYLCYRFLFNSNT
In words: Binding affinity to human PTP1B by 1H,15N TROSY NMR spectral analysis.

The species entered for test [6] is Homo sapiens. In words: Activation of human STEP46 (197 to 565 residues) expressed in Escherichia coli BL21(DE3) using pFyn peptide substrate after 60 mins by RapidFire MS/MS assay relative to control. An outline of the steps:
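Unlabeled Fyn peptide with STEP46 (50 nM final) and compound (500 μM final) in 50 mM HEPES, 0.02% Brij35, 1 mM DTT; 1 h at room temperature. Stopped with sodium orthovanadate (12 μM final), internal standard peptide added, dephosphorylation quantified by RapidFire MS/MS using MRM in positive mode.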

Test [7] deals with T4, Tyrosine-protein phosphatase non-receptor type 5 (Homo sapiens) (UniProt P54829).
T4 sequence (whole entry): T1 sequence (P54829 whole entry)
In words: Activation of human STEP PTP domain (281 to 563 residues) expressed in Escherichia coli BL21(DE3) at 500 uM using biotin-pFyn peptide substrate after 60 mins by AlphaLISA assay relative to control. An outline of the steps:
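AlphaLISA on the human STEP PTP domain (E. coli BL21(DE3)), 20 nM enzyme with 3 nM biotin-pFyn peptide, otherwise as for STEP46: 60 min at room temperature, anti non-phospho Src/Tyr416 antibody with orthovanadate stop, donor and acceptor beads, % of enzyme and no-enzyme controls.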

The species entered for test [8] is Homo sapiens. The test is described as follows: Activation of human STEP46 (197 to 565 residues) expressed in Escherichia coli BL21(DE3) using biotin-pFyn peptide substrate after 60 mins by AlphaLISA assay. An outline of the steps: as §1

Calls of active or inactive are those of the source. The calls are words filed in the database; no cut-off is given here.

The ΔTm is the change in melting temperature against a reference sample. Usually Kd stands for the concentration at which binding is half-saturated. High values mean a looser complex, low ones a tighter complex.

With `N=C(N)Nc1cc(C2CCNCC2)cc(C(F)(F)F)c1`, the Activity was 33% in the test listed under Homo sapiens [1], 28% in the test filed under Homo sapiens [6], 61% in test [7] and “Dose-dependent effect” in the test listed under Homo sapiens [8]. In the test listed under Homo sapiens [2], the thermal shift (ΔTm) was determined as 1.4 °C. Besides, the dissociation constant (Kd) in test [3] came out at 38 µM. Further, the result in test [4] and in test [5] was inactive.

Values taken from ChEMBL document CHEMBL4308845, “Allosteric Activation of Striatal-Enriched Protein Tyrosine Phosphatase (STEP, PTPN5) by a Fragment-like Molecule” (J Med Chem, 2019).
